Legend:
Kidney [1] = assay: Biodistribution in Sprague-Dawley rat kidney assessed per gram tissue wet weight at 300 umol/kg, sc after 1 hr; type: ADME, organism-based; details: in vivo
Pancreas [2] = assay: Biodistribution in Sprague-Dawley rat pancreas assessed per gram tissue wet weight at 300 umol/kg, po after 1 hr; type: ADME, organism-based; details: in vivo
In short: (§1)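 Male Sprague–Dawley rats (250–350 g) got one 300 µmol/kg dose, po or sc. Vehicle was water or the monosodium salt (free acid plus 1 equiv NaOH). Three rats per time point were euthanized by CO2 at 1, 2 or 4 h. Plasma came from citrated cardiac blood; liver, kidney, heart and pancreas were removed. Drug levels were measured by HPLC with UV detection at 310 nm against linear calibration curves (detection limit 0.25 µM).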

Rattus norvegicus [3] = assay: Iron-clearing efficiency in non-iron-overloaded Sprague-Dawley rat bile assessed as iron excretion at 150 umol/kg, po; type: functional
In short: (§2)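 Male Sprague–Dawley rats (400–450 g), not iron-loaded and bile duct-cannulated, got one dose of 50, 150 or 300 µmol/kg po, or 300 µmol/kg sc. Vehicle was water or the monosodium salt. Bile was collected every 3 h for 24 h and urine at 24 h. Iron was measured by atomic absorption. Efficiency was treated minus control iron excretion, divided by theoretical output (2:1 ligand:iron), as a percent; mean ± SEM.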

Sapajus apella [4] = assay: Iron-clearing efficiency in iron-overloaded Cebus apella at 150 umol/kg, po after 2 days relative to control; type: functional
In short: (§3)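 Monkeys (Cebus apella, 3.5–4 kg) were iron-loaded to about 500 mg Fe/kg with iv iron dextran and rested at least 60 days. They then got one 150 µmol/kg dose, po or sc. Feces and urine were collected every 24 h from 4 days before to 5 days after dosing, and iron was measured by flame atomic absorption. Efficiency was the 2-day post-drug iron minus the 4-day pre-drug baseline, divided by theoretical output (2:1 ligand:iron); mean ± SEM.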

Heart [5] = assay: Biodistribution in Sprague-Dawley rat heart assessed per gram tissue wet weight at 300 umol/kg, sc after 2 hrs; type: ADME, organism-based; details: in vivo
Pancreas [6] = assay: Biodistribution in Sprague-Dawley rat pancreas assessed per gram tissue wet weight at 300 umol/kg, sc after 1 hr; type: ADME, organism-based; details: in vivo
Liver [7] = assay: Biodistribution in Sprague-Dawley rat liver assessed per gram tissue wet weight at 300 umol/kg, sc after 2 hrs; type: ADME, organism-based; details: in vivo
Heart [8] = assay: Biodistribution in Sprague-Dawley rat heart assessed per gram tissue wet weight at 300 umol/kg, po after 2 hrs; type: ADME, organism-based; details: in vivo; in short: as §1
Kidney [9] = assay: Biodistribution in Sprague-Dawley rat kidney assessed per gram tissue wet weight at 300 umol/kg, po after 2 hrs; type: ADME, organism-based; details: in vivo; in short: as §1
Rattus norvegicus [10] = assay: Toxicity in non-iron-overloaded Sprague-Dawley rat assessed as survival at 384 umol/kg/day, po after 10 days by non-renal perfusion protocol; type: organism-based; details: in vivo, 240 h
In short: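 Non-iron-loaded male Sprague–Dawley rats (250–300 g) were fasted overnight and gavaged po once daily for 10 days at 384 µmol/kg/day. They were fed about 3 h postdose with 5 h food access, then fasted again. Survival was followed over the exposure. Euthanasia was 24 h after the last dose, with extensive tissue histopathology.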

Heart [11] = assay: Biodistribution in Sprague-Dawley rat heart assessed per gram tissue wet weight at 300 umol/kg, sc after 1 hr; type: ADME, organism-based; details: in vivo
Liver [12] = assay: Biodistribution in Sprague-Dawley rat liver assessed per gram tissue wet weight at 300 umol/kg, po after 2 hrs; type: ADME, organism-based; details: in vivo; in short: as §1
Plasma [13] = assay: Biodistribution in Sprague-Dawley rat plasma at 300 umol/kg, sc after 1 hr; type: ADME, organism-based; details: in vivo
Rattus norvegicus [14] = assay: Iron-clearing efficiency in non-iron-overloaded Sprague-Dawley rat at 300 umol/kg, sc after 24 hrs relative to control; type: functional; in short: as §2
Heart [15] = assay: Biodistribution in Sprague-Dawley rat heart assessed per gram tissue wet weight at 300 umol/kg, sc after 4 hrs; type: ADME, organism-based; details: in vivo
Plasma [16] = assay: Biodistribution in Sprague-Dawley rat plasma at 300 umol/kg, sc after 4 hrs; type: ADME, organism-based; details: in vivo
Pancreas [17] = assay: Biodistribution in Sprague-Dawley rat pancreas assessed per gram tissue wet weight at 300 umol/kg, sc after 2 hrs; type: ADME, organism-based; details: in vivo
Rattus norvegicus [18] = assay: Iron-clearing efficiency in non-iron-overloaded Sprague-Dawley rat bile assessed as iron excretion at 50 umol/kg, po; type: functional; in short: as §2
Liver [19] = assay: Biodistribution in Sprague-Dawley rat liver assessed per gram tissue wet weight at 300 umol/kg, po after 1 hr; type: ADME, organism-based; details: in vivo; in short: as §1
Heart [20] = assay: Biodistribution in Sprague-Dawley rat heart assessed per gram tissue wet weight at 300 umol/kg, po after 1 hr; type: ADME, organism-based; details: in vivo; in short: as §1
Pancreas [21] = assay: Biodistribution in Sprague-Dawley rat pancreas assessed per gram tissue wet weight at 300 umol/kg, po after 2 hrs; type: ADME, organism-based; details: in vivo; in short: as §1
Plasma [22] = assay: Biodistribution in Sprague-Dawley rat plasma at 300 umol/kg, sc after 2 hrs; type: ADME, organism-based; details: in vivo
Kidney [23] = assay: Biodistribution in Sprague-Dawley rat kidney assessed per gram tissue wet weight at 300 umol/kg, sc after 4 hrs; type: ADME, organism-based; details: in vivo
Rattus norvegicus [24] = assay: Nephrotoxicity in Sprague-Dawley rat assessed as heavy vacuolized renal tubules at […] for 7 days by renal perfusion studies; type: toxicity, organism-based; details: in vivo, 168 h, in the assay text read “237 umol/kg” for “273 umol/kg”
In short: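 Male Sprague–Dawley rats (200–250 g), fasted overnight, got 237 µmol/kg/dose po twice daily (474 µmol/kg/day) for 7 days and were fed about 3 h post-drug. Untreated age-matched rats were controls. One day post-drug, under pentobarbital, kidneys were perfusion-fixed with glutaraldehyde in Tyrode's buffer and embedded in TAAB. 500 nm sections were stained with toluidine blue and examined by light microscopy at 400×.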

Liver [25] = assay: Biodistribution in Sprague-Dawley rat liver assessed per gram tissue wet weight at 300 umol/kg, po after 4 hrs; type: ADME, organism-based; details: in vivo; in short: as §1
Kidney [26] = assay: Biodistribution in Sprague-Dawley rat kidney assessed per gram tissue wet weight at 300 umol/kg, po after 1 hr; type: ADME, organism-based; details: in vivo; in short: as §1
Rattus norvegicus [27] = assay: Iron-clearing efficiency in non-iron-overloaded Sprague-Dawley rat at 300 umol/kg, po after 24 hrs relative to control; type: functional; in short: as §2
Plasma [28] = assay: Biodistribution in Sprague-Dawley rat plasma at 300 umol/kg, po after 2 hrs; type: ADME, organism-based; details: in vivo; in short: as §1
Plasma [29] = assay: Biodistribution in Sprague-Dawley rat plasma at 300 umol/kg, po after 4 hrs; type: ADME, organism-based; details: in vivo; in short: as §1
Liver [30] = assay: Biodistribution in Sprague-Dawley rat liver assessed per gram tissue wet weight at 300 umol/kg, sc after 4 hrs; type: ADME, organism-based; details: in vivo
Rattus norvegicus [31] = assay: Iron-clearing efficiency in non-iron-overloaded Sprague-Dawley rat at 150 umol/kg, po after 24 hrs relative to control; type: functional; in short: as §2
Pancreas [32] = assay: Biodistribution in Sprague-Dawley rat pancreas assessed per gram tissue wet weight at 300 umol/kg, sc after 4 hrs; type: ADME, organism-based; details: in vivo
Liver [33] = assay: Biodistribution in Sprague-Dawley rat liver assessed per gram tissue wet weight at 300 umol/kg, sc after 1 hr; type: ADME, organism-based; details: in vivo
Rattus norvegicus [34] = assay: Toxicity in non-iron-overloaded Sprague-Dawley rat assessed as survival at 63.3 umol/kg/day, po after 30 days by non-renal perfusion protocol; details: in vivo, 720 h
Kidney [35] = assay: Biodistribution in Sprague-Dawley rat kidney assessed per gram tissue wet weight at 300 umol/kg, po after 4 hrs; type: ADME, organism-based; details: in vivo; in short: as §1
Kidney [36] = assay: Biodistribution in Sprague-Dawley rat kidney assessed per gram tissue wet weight at 300 umol/kg, sc after 2 hrs; type: ADME, organism-based; details: in vivo
Rattus norvegicus [37] = assay: Iron-clearing efficiency in non-iron-overloaded Sprague-Dawley rat at 50 umol/kg, po after 24 hrs relative to control; type: functional; in short: as §2
Plasma [38] = assay: Biodistribution in Sprague-Dawley rat plasma at 300 umol/kg, po after 1 hr; type: ADME, organism-based; details: in vivo; in short: as §1
Rattus norvegicus [39] = assay: Iron-clearing efficiency in non-iron-overloaded Sprague-Dawley rat bile assessed as iron excretion at 300 umol/kg, po; type: functional; in short: as §2
Sapajus apella [40] = assay: Iron-clearing efficiency in iron-overloaded Cebus apella at 150 umol/kg, sc after 2 days relative to control; type: functional; in short: as §3

Structure (SMILES): COCCOCCOCCOc1ccc(C2=N[C@@](C)(C(=O)O)CS2)c(O)c1
- Drug uptake (Kidney [1]): 252 nmol/g
- Drug uptake (Pancreas [2]): 25 nmol/g
- Activity (Rattus norvegicus [3]): >95%
- Activity (Sapajus apella [4]): 25.4%
- Drug uptake (Heart [5]): 9 nmol/g
- Drug uptake (Pancreas [6]): 30 nmol/g
- Drug uptake (Liver [7]): 132 nmol/g
- Drug uptake (Heart [8]): 9 nmol/g
- Drug uptake (Kidney [9]): 69 nmol/g
- Activity (Rattus norvegicus [10]): Non-toxic
- Drug uptake (Heart [11]): 35 nmol/g
- Drug uptake (Liver [12]): 144 nmol/g
- Drug uptake (Plasma [13]): 140 nmol/g
- Activity (Rattus norvegicus [14]): 8.7%
- Drug uptake (Heart [15]): 5 nmol/g
- Drug uptake (Plasma [16]): 5 nmol/g
- Drug uptake (Pancreas [17]): 30 nmol/g
- Activity (Rattus norvegicus [18]): >95%
- Drug uptake (Liver [19]): 159 nmol/g
- Drug uptake (Heart [20]): 17 nmol/g
- Drug uptake (Pancreas [21]): 9 nmol/g
- Drug uptake (Plasma [22]): 16 nmol/g
- Drug uptake (Kidney [23]): 34 nmol/g
- Activity (Rattus norvegicus [24]): Non-toxic
- Drug uptake (Liver [25]): 35 nmol/g
- Drug uptake (Kidney [26]): 114 nmol/g
- Activity (Rattus norvegicus [27]): 5.5%
- Drug uptake (Plasma [28]): 32 nmol/g
- Drug uptake (Plasma [29]): 2 nmol/g
- Drug uptake (Liver [30]): 67 nmol/g
- Activity (Rattus norvegicus [31]): 11.2%
- Drug uptake (Pancreas [32]): 13 nmol/g
- Drug uptake (Liver [33]): 339 nmol/g
- Activity (Rattus norvegicus [34]): Non-toxic
- Drug uptake (Kidney [35]): 10 nmol/g
- Drug uptake (Kidney [36]): 41 nmol/g
- Activity (Rattus norvegicus [37]): 21.7%
- Drug uptake (Plasma [38]): 64 nmol/g
- Activity (Rattus norvegicus [39]): >95%
- Activity (Sapajus apella [40]): 30.4%

— ChEMBL document CHEMBL1157468, “Design, synthesis, and testing of non-nephrotoxic desazadesferrithiocin polyether analogues” (J Med Chem, 2008)
